# Columns and labels:
# [1] = Cytotoxicity against human neutrophils up to 10 uM by MTT assay; type: cell-based; settings: neutrophil
# Neutrophil [2] = test: Inhibition of cytochalasin B and fMLP-stimulated human neutrophil degranulation assessed as inhibition of elastase release at 10 uM preincubated for 5 mins measured after 20 mins; type: functional
# Summary of the method: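 Neutrophils (2.5×10^6/mL) preincubated 5 min with compound or vehicle, then cytochalasin B (10 μM) + fMLP (10 nM), 10 min, 37 °C. Supernatant after 1200g spin at 4 °C, 10 min, reacted with Boc-L-alanine p-nitrophenyl ester (200 μM) 20 min, 37 °C; p-nitrophenol read at 414 nm. Direct enzyme inhibition checked by 5 min compound preincubation with stimulated supernatant before substrate.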
# Neutrophil [3] = test: Inhibition of TPA-induced chemiluminescence response in human neutrophils at 10 uM after 7 mins; type: functional
# Summary of the method: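 Neutrophils (2.5×10^6/mL) with luminol (40 μM), stimulated by TPA (1 μM); light output counted after 7 min, chosen as time of maximal production.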
# Neutrophil [4] = test: Inhibition of cytochalasin B and fMLP-stimulated human neutrophil degranulation assessed as inhibition of myeloperoxidase release at 10 uM preincubated for 5 mins; type: functional
# Summary of the method: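 Neutrophils (2.5×10^6 cells/mL) preincubated 5 min at 37 °C with compound in ethanol (ethanol alone for controls). Then stimulated 10 min at 37 °C with cytochalasin B (10 μM) plus fMLP (10 nM).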
Compound,Activity [1],inhibition at 10 µM (Neutrophil [2]),inhibition at 10 µM (Neutrophil [3]),inhibition at 10 µM (Neutrophil [4])
C=C[C@@]1(C)CC[C@H]2[C@](O)(CC[C@@H]3[C@]2(C)CCC[C@@]3(C)C=O)C1,Non-toxic,17.8%,30.5%,47.8%
C=C[C@@]1(C)CC[C@H]2[C@](O)(CC[C@H]3[C@](C)(COC(C)=O)CCC[C@@]32C)C1,Non-toxic,33.5%,6.5%,55.4%
C=C[C@@]1(C)CC[C@H]2[C@](O)(CC[C@H]3[C@](C)(CO)CCC[C@@]32C)C1,Non-toxic,24.1%,1.8%,46.7%

# From ChEMBL document CHEMBL1146537, “Diterpenoids from Tetraclinis articulata that inhibit various human leukocyte functions” (J Nat Prod, 2003)
